How the values were obtained:
[1] = system: Respiratory syncytial virus; assay: Antiviral activity against Respiratory syncytial virus infected in human Hep2 cells assessed as inhibition of virus-induced cytopathic effect after 72 hrs by XTT assay; type: functional, organism-based; details: HEp-2, 72 h
Procedure, shortened: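 RSV-induced cytopathic effect inhibition in Hep-2 (human laryngeal carcinoma) cells, run by an established CPE-inhibition procedure. Ribavirin served as the positive control. Values are the mean of three replicate determinations.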

[2] = Cytotoxicity against human Hep2 cells after 48 hrs; type: cell-based, HEp-2; details: read-out: TC50
[3] = Therapeutic index, ratio of TC50 for human Hep2 cells to IC50 for Respiratory syncytial virus; type: cell-based, HEp-2; details: read-out: TI

Row | SMILES | IC50 [1] | CC50 at 48 h [2] | selectivity ratio [3]
1 | CN[C@H](C(=O)O[C@@H]1CC[C@@](C)(/C=C/c2ccc3c(c2O)[C@@](O)(c2ccccc2)[C@H](OC)C(=O)N3)C[C@@H]1C)C(C)C | > 50 µM |  | 
2 | CN[C@H](C(=O)O[C@@H]1CC[C@@](C)(/C=C/c2ccc3c(c2O)[C@@](O)(c2ccccc2)[C@H](OC)C(=O)N3)C[C@H]1C)C(C)C | 0.042 µM | 22 µM | 520
3 | CO[C@@H]1C(=O)Nc2ccc(/C=C/[C@]3(C)CCC(=O)[C@H](C)C3)c(O)c2[C@@]1(O)c1ccccc1 | 6.6 µM | 27 µM | 4
4 | CO[C@@H]1C(=O)Nc2ccc(/C=C/[C@]3(C)CCC(=O)[C@@H](C)C3)c(O)c2[C@@]1(O)c1ccccc1 [AFLAQUINOLONE A] | > 50 µM |  | 
5 | NC(=O)c1ncn([C@@H]2O[C@H](CO)[C@@H](O)[C@H]2O)n1 [RIBAVIRIN] | 20 µM | > 3000 µM | > 150

Reference: ChEMBL document CHEMBL3352331, “Anti-respiratory syncytial virus prenylated dihydroquinolone derivatives from the gorgonian-derived fungus Aspergillus sp. XS-20090B15” (J Nat Prod, 2014)
